Source: PubChem BioAssay (several laboratories)
KCNK3 block = human KCNK3 channel inhibitors, primary screen, CHO cells, FluxOR thallium flux, B-score; Potassium channel subfamily K member 3 (Homo sapiens), O14649; FluxOR fluorescence; active compounds read low; B-score at 10 µM; hit rate 0.84% among 340,000; AID 602410, 2012;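 active = B-score under library mean minus 4 SD, starting fluorescence ratio at most library mean plus 5 SD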;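 note: more negative B-score means stronger inhibition of thallium flux through KCNK3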
KCNQ1 block = inhibitors of human KCNQ1 channel, primary screen, cell-based, thallium flux, high-throughput; Potassium voltage-gated channel subfamily KQT member 1 (Homo sapiens), P51787; CHO-K1 KCNQ1, FluxOR thallium flux fluorescence; active compounds read high; B-score at 10 µM; hit rate 1.3% among 310,000; AID 2642, 2010;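 active = compounds whose thallium flux B-score, printed positive for inhibition, exceeds three library SD while starting fluorescence stays within three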;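 note: channel opened by potassium depolarization with thallium stimulus after 20 min compound exposure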
KCC2 mod = KCC2 cotransporter modulators, thallium flux, primary screen, cell-based, HEK293 KCC2, FluoZin-2 fluorescence, MLSMR; KCC2 cells, thallium flux FluoZin-2 fluorescence; B-score of Tl+ flux slope (higher = more flux/activation; lower = inhibition) at 10 µM; hit rate 2.2% among 190,000; AID 1456, 2008;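 active = thallium flux slope and its plate-corrected score both differing from the plate sample mean at a set confidence after two filtering rounds, in either direction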;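 note: slope of fluorescence scaled to starting intensity during 10 to 20 s after thallium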
Target sequence (Q9H2X9 whole entry, looked up): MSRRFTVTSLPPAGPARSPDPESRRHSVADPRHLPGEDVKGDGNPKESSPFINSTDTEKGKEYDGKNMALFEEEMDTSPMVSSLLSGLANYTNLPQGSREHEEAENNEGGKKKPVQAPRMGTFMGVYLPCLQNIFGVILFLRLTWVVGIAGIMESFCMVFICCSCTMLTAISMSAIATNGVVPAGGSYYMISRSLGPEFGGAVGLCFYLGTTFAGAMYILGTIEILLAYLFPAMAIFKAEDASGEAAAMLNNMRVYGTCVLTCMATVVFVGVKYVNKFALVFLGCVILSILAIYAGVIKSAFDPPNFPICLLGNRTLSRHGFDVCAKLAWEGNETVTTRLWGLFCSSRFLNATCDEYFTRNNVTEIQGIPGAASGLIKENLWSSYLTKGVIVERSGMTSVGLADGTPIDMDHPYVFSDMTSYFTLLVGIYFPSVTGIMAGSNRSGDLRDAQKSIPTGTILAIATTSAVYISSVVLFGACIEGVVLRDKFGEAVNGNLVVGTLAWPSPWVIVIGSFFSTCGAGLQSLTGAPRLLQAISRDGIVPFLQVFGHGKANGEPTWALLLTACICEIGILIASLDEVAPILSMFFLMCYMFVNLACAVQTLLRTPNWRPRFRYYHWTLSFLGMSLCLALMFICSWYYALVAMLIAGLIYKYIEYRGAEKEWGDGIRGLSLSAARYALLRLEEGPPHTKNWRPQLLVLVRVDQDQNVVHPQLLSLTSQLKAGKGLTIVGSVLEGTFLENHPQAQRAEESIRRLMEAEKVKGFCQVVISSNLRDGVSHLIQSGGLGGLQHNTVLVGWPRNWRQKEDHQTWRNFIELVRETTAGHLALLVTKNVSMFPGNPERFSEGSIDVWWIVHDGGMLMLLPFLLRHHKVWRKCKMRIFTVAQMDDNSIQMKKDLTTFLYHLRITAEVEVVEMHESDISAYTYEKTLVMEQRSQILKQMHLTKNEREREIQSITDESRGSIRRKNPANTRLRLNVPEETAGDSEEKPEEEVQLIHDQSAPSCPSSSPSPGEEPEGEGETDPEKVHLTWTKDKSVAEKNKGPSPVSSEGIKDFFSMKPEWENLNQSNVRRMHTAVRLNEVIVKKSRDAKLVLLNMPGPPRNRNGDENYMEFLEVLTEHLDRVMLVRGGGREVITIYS
hERG rescue = hERG rescue from dofetilide block, primary screen, cell-based, CHO-hERG, FluxOR thallium flux, dofetilide IC70. Voltage-gated inwardly rectifying potassium channel KCNH2 (Homo sapiens), Q12809. dofetilide IC70 present. activation (rescue from dofetilide block), less the hit threshold, % at 10 µM. hit rate 0.51% among 310,000. AID 1511, 2009;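 active = activation above the mean of controls blocked by dofetilide plus 5 SD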;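 note: thallium influx through hERG after potassium depolarization seen as dye fluorescence rise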
KCNQ1 act = potentiators or activators of KCNQ1 channel, primary screen, cell-based, thallium flux, high-throughput | Potassium voltage-gated channel subfamily KQT member 1 (Homo sapiens), P51787 | CHO-K1 KCNQ1, thallium flux FluxOR fluorescence; active compounds read high | B-score at 10 µM | hit rate 0.35% among 310,000 | AID 2648, 2010;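 active = fluorescence ratio B-score, a plate-corrected score, at least three library SD, with initial intensity B-score within 5 SD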
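Medium – assay buffer, equal DMSO in all wells · Material – CHO-K1 cell line with stable KCNQ1 potassium channel expression · Signal – kinetic FluxOR thallium fluorescence, 10-s 1-Hz baseline, 110-s post-stimulus read · Compound – single concentration per compound, DMSO matched to controls · Schedule – 37 °C overnight plating, 90-min dark dye load, 20-min compound pretreatment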
KCNK9 inh = KCNK9 potassium channel inhibitors, primary screen, HEK293 cells, thallium flux. B-score at 10 µM. hit rate 1.2% among 310,000. Potassium channel subfamily K member 9 (Homo sapiens), Q9NPC2. AID 488922, 2010. FluxOR thallium flux fluorescence; active compounds read low;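 active = ratio B-score over 3 SD below the library mean, with starting fluorescence within 5 SD of its mean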;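 note: negative B-score means less thallium flux so channel inhibition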
Hits are given with their value. An excerpt weighted towards active compounds, which were near 4.1% of everything screened.

COc1ccccc1C(=O)NNC(=O)c1cccc(F)c1 was read as KCNK3 block inactive, KCNQ1 block inactive, KCC2 mod inactive, hERG rescue inactive, KCNQ1 act inactive and KCNK9 inh inactive.
For CCn1ccnc1CN(C)Cc1c(C(=O)N2C[C@@H](C)O[C@@H](C)C2)nc2ccc(Cl)cn12 the results were KCNK3 block inactive, KCNQ1 block inactive, hERG rescue inactive, KCNQ1 act inactive and KCNK9 inh inactive.
COc1ccc(C(=O)c2ccc(OC)c(Br)c2)cc1Br was read as KCNK3 block inactive, KCNQ1 block inactive, KCC2 mod inactive, hERG rescue inactive, KCNQ1 act inactive and KCNK9 inh inactive.
Screening O=C(CN(C(=O)CCC(=O)Nc1nccs1)c1ccc2c(c1)OCO2)NCc1ccccc1 returned KCNK3 block inactive, KCNQ1 block inactive, hERG rescue inactive, KCNQ1 act inactive and KCNK9 inh inactive.
Screening CCOc1cccc(-c2c(C(=O)N/N=C(\C)c3ccccn3)nnn2-c2nonc2N)c1 returned KCNK3 block inactive, KCNQ1 block inactive, hERG rescue inactive, KCNQ1 act inactive and KCNK9 inh -7.
Screening CCOC(=O)c1cc(C(C)(C)C)oc1CN returned KCNK3 block inactive, KCNQ1 block inactive, KCC2 mod inactive, hERG rescue inactive, KCNQ1 act inactive and KCNK9 inh inactive.
Screening O=C(CCNc1cccc(F)c1)c1cccc([N+](=O)[O-])c1 returned KCNK3 block inactive, KCNQ1 block 8, KCC2 mod inactive, hERG rescue inactive, KCNQ1 act inactive and KCNK9 inh inactive.
`COc1cc(-c2cc(C(=O)Nc3c(Cl)cc(Cl)cc3Cl)c3ccccc3n2)cc(OC)c1OC` gave KCNK3 block inactive, KCNQ1 block 7, KCC2 mod inactive, hERG rescue inactive, KCNQ1 act inactive and KCNK9 inh inactive.
`Cn1cc(S(=O)(=O)N2CCCC2)cc1C(=O)NCCc1ccccc1` gave KCNK3 block inactive, KCNQ1 block inactive, hERG rescue inactive, KCNQ1 act inactive and KCNK9 inh inactive.
Screening Cc1[nH]c2ccccc2c1SCC(=O)N1CCCc2ccccc21 returned KCNK3 block inactive, KCNQ1 block 6, KCC2 mod inactive, hERG rescue inactive, KCNQ1 act inactive and KCNK9 inh inactive.
Screening C[C@H](CO)N1C[C@H](C)[C@@H](CN(C)Cc2ccncc2)Oc2ccc(NC(=O)CCCCCC(=O)Nc3ccccc3N)cc2C1=O returned KCNK3 block inactive.
Screening CCCC(C(=O)NC(C)(C)C)N(Cc1ccccc1Cl)C(=O)c1snc(C(N)=O)c1N (stereo not given) returned KCNK3 block inactive, KCNQ1 block 7, hERG rescue inactive, KCNQ1 act inactive and KCNK9 inh inactive.
`O=C(CSc1ccccc1F)NCCCN1CCCC1=O` gave KCNK3 block inactive, KCNQ1 block inactive, hERG rescue inactive, KCNQ1 act inactive and KCNK9 inh inactive.
For Cc1nc2ccccc2c2c1C(=O)N(C)C2=O the results were KCNK3 block inactive, KCNQ1 block inactive, KCC2 mod inactive, hERG rescue 5.7, KCNQ1 act inactive and KCNK9 inh inactive.
For CCOC(=O)c1cn(Cc2ccc(C)cc2)c2cc(F)ccc2c1=O the results were KCNK3 block inactive, KCNQ1 block inactive, hERG rescue inactive, KCNQ1 act inactive and KCNK9 inh inactive.
For Cc1cc(C)c(O)c(NC(=S)NC(=O)Cc2ccccc2)c1 the results were KCNK3 block inactive, KCNQ1 block inactive, hERG rescue 4.8, KCNQ1 act inactive and KCNK9 inh inactive.
`O=c1c2ccccc2nnn1Cc1cccc2ccccc12` gave KCNK3 block inactive, KCNQ1 block inactive, KCC2 mod inactive, hERG rescue inactive, KCNQ1 act inactive and KCNK9 inh inactive.
`CCOc1ncccc1C(=O)NNC(=O)CSc1ccc(Cl)cc1` gave KCNK3 block inactive.
`COC(=O)c1ccc(NC(=O)CCC(=O)c2ccc(F)cc2)cc1` gave KCNK3 block inactive, KCNQ1 block inactive, hERG rescue inactive, KCNQ1 act inactive and KCNK9 inh inactive.
Screening CCOC(=O)c1cnn(-c2ccccc2)c1-n1cccc1C(=O)C(=O)N(CC)CC returned KCNK3 block inactive, KCNQ1 block inactive, KCC2 mod inactive, hERG rescue inactive, KCNQ1 act inactive and KCNK9 inh inactive.
Screening O=C(CC(=O)c1cc(Cl)ccc1O)c1ccccc1 returned KCNK3 block inactive, KCNQ1 block inactive, KCC2 mod 9.99, hERG rescue inactive, KCNQ1 act 18 and KCNK9 inh inactive.
Cc1nnc(Sc2cc(NCCO)c([N+](=O)[O-])c3nonc23)s1 was read as KCNK3 block inactive, KCNQ1 block 8, KCC2 mod inactive, hERG rescue inactive, KCNQ1 act inactive and KCNK9 inh inactive.
Screening Cc1oc(-c2cc(F)ccc2F)nc1CN(C)Cc1ccc2nccnc2c1 returned KCNK3 block inactive, KCNQ1 block inactive, KCC2 mod inactive, hERG rescue inactive, KCNQ1 act inactive and KCNK9 inh inactive.
Screening CCCCNC(=O)Cn1nc(Cc2ccncc2)c2ccccc2c1=O returned KCNK3 block inactive, KCNQ1 block inactive, hERG rescue inactive, KCNQ1 act inactive and KCNK9 inh inactive.
O=S(OCCN1CCCC1)C(c1ccccc1)c1ccccc1 (stereo not given) was read as KCNK3 block inactive.
`Cc1ccc(C(=O)OC(C)C(=O)NC(C)CCc2ccccc2)o1` (stereo not given) gave KCNK3 block inactive.
`CCCCSc1nc(NCc2ccco2)c2c3c(sc2n1)COC(C)(C)C3` gave KCNK3 block inactive, KCNQ1 block 6, KCC2 mod inactive, hERG rescue inactive, KCNQ1 act inactive and KCNK9 inh inactive.
Screening CC(NC(=O)COC(=O)[C@@H]1CCCN1S(=O)(=O)c1ccccc1F)C12CC3CC(CC(C3)C1)C2 (stereo not given in full) returned KCNK3 block inactive, KCNQ1 block inactive, KCC2 mod inactive, hERG rescue inactive, KCNQ1 act inactive and KCNK9 inh -6.84.
CCCOC(=S)NC(=O)c1sc2ccccc2c1Cl was read as KCNK3 block inactive, KCNQ1 block inactive, KCC2 mod 60, hERG rescue 15, KCNQ1 act 49 and KCNK9 inh inactive.
N#CC1=C(N)C(C#N)(C#N)C(c2cccnc2)C2CC(c3ccccc3)CC=C12 (stereo not given) was read as KCNK3 block inactive, KCNQ1 block inactive, KCC2 mod -2.6, hERG rescue inactive, KCNQ1 act inactive and KCNK9 inh inactive.
CN(CC(=O)NCc1ccc2c(c1)OCO2)S(=O)(=O)c1ccc(F)cc1 was read as KCNK3 block inactive, KCNQ1 block inactive, hERG rescue inactive, KCNQ1 act inactive and KCNK9 inh inactive.
